Compound activity as filed in PubChem BioAssay.
SMARCA2 activ: increases SMARCA2 function in MMTV reporter cells. activation, % at 9.1 µM. MG213 cells, MMTV-luciferase reporter, dexamethasone, overnight. 370,000 compounds, 1% hits; in the data active = activation above about 7.8%;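 note: 0% = vehicle wells and 100% = reference activator wells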
MC4R antagonist: blocks human MC4R cAMP signaling; inhibition, % at 6.5 µM; 360,000 compounds, 0.48% hits; MC4R-expressing cells, MTII-stimulated cAMP, LANCE TR-FRET;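 active = inhibition above its plate's cutoff, the mean of tested wells on that plate plus 3 SD, cut at about 29% in these data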;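 note: 0% = Melanotan II alone and 100% = Melanotan II plus saturating MCL0020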
Target sequence (P32245 whole entry, looked up): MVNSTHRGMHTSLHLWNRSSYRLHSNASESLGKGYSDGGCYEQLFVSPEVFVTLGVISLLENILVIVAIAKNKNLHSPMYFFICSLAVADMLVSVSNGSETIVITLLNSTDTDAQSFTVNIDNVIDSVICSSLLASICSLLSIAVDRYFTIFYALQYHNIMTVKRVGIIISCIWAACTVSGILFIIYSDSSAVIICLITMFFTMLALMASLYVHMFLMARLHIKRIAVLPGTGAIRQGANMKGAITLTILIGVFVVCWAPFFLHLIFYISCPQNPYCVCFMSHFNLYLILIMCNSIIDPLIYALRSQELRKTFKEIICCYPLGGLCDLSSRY
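Assay system: U2OS cells stably expressing human melanocortin 4 receptor (MC4R) / Dosing: 6.5 µM / Timing: compound 30 min, challenge 1 h, detection 1 h / Measured by: Eu-cAMP/anti-cAMP TR-FRET, emission 671 nm / Replicates: singlicate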
MC4R ag barr: agonists of human melanocortin 4 receptor (MC4R) beta-arrestin. P32245. U2OS MC4R beta-arrestin complementation, luminescence; percent of melanotan II response, DMSO zero. activation, % at 8.9 µM. 360,000 compounds, 0.98% hits;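 active = activation above a per-plate cutoff, the mean activation of sample wells on that plate plus 3 SD, cut at about 8% in these data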
ATG4B inhibitor: blocks human ATG4B protease cleavage of LC3 substrate | ATG4B cleavage of LC3-PLA2, NBD-HPC fluorescence, 1 h | AID 504462 | inhibition, % at 8.33 µM | 340,000 compounds, 0.51% hits; in the data active = inhibition above about 40%
Target sequence (Q9Y4P1 whole entry, looked up): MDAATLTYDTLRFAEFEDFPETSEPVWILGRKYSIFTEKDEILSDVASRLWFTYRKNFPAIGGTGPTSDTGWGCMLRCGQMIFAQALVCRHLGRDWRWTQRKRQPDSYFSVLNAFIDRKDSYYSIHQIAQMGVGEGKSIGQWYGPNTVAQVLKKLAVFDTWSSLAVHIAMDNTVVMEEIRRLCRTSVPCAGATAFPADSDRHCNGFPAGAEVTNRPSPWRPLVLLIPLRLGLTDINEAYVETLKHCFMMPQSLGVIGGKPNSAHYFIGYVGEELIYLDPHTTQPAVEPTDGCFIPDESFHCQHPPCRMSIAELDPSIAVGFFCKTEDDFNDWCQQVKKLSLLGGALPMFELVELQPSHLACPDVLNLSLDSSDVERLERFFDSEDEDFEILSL
MPTP block: blocks calcium-induced mitochondrial swelling | isolated mouse mitochondria, Ca2+ swelling absorbance, 30 min | inhibition, % at 10 µM | 360,000 compounds, 1.4% hits | AID 602449;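 active = inhibition of 50% or more, scaled per plate between neutral and stimulator controls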;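 note: 0% = DMSO wells given calcium and 100% = 1 mM EGTA wells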
U2OS cAMP counter: nonselective cAMP signaling inhibitor, MC4R antagonist counter-screen | shares compounds with MC4R antagonist | 1,600 compounds, 26% hits | inhibition, % at 6.5 µM | AID 602193 | parental U2OS, forskolin cAMP, LANCE TR-FRET;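 active = mean inhibition over triplicates above the low-control well mean plus 3 SD, set per campaign, cut at about 13% in these data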;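 note: signal is single emission at 671 nm which falls as cellular cAMP rises; 0% = forskolin-stimulated wells and 100% = buffer without forskolin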
MC4R antag conf: human MC4R cAMP antagonism confirmation | shares compounds with MC4R antagonist | MC4R-expressing cells, MTII-stimulated cAMP, TR-FRET | inhibition, % at 6.5 µM | 1,600 compounds, 27% hits | AID 602195; in the data active = inhibition above about 29%;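 note: 0% = agonist stimulated wells alone and 100% = agonist stimulated wells plus saturating reference antagonist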
* = called active by the depositor; nt = not tested or not shown. Compounds with a hit are over-represented: about 4.1% of the library has one in this group of screens.

SMILES | SMARCA2 activ | MC4R antagonist | MC4R ag barr | ATG4B inhibitor | MPTP block | U2OS cAMP counter | MC4R antag conf
Cc1ccc2[nH]c(O)c(N=NC(=O)c3ccc(NS(=O)(=O)c4cccs4)cc3)c2c1 | 2.8 | 33.9* | 4.0 | 4.7 | 0.9 | -3.4 | -17.2
COc1cc2c(=O)n(CCCC(=O)NCC3CCCO3)c(=O)n(CC(=O)c3ccc(F)cc3)c2cc1OC (stereo not given) | -3.6 | 30.3* | -0.2 | -2.5 | 1.7 | -0.3 | -2.7
COc1ccc(C(N)c2csc(Nc3cc(Oc4ccccc4)ncn3)n2)cc1 (stereo not given) | -1.9 | -7.3 | 3.5 | nt | 1.4 | nt | nt
O=C(Nc1ccc(F)cc1)c1nn(-c2ccccc2)c(=O)cc1Cl | -3.7 | 30.6* | -1.3 | -1.5 | -0.9 | 29.8* | 38.0*
COC(=O)c1sc(N2C(=O)C(O)=C(C(=O)c3ccc(C)o3)C2c2ccc(OC)c(OC)c2)nc1C (stereo not given) | -1.1 | 187.9* | -2.8 | -3.6 | -0.6 | -0.1 | -16.4
CCOC(=O)[C@@]12CCCC=C1N(CCc1ccc(Cl)cc1)C(=O)[C@H]2CC(=O)NCc1cccc2ccccc12 | -2.0 | nt | nt | nt | nt | nt | nt
COc1ccccc1Cn1c(=S)[nH]c2ccc(F)cc2c1=O | -3.0 | 65.2* | -1.8 | -6.9 | -0.2 | 50.1* | 100.3*
COC(=O)[C@]12C[C@H](CC(=O)NCC34CC5CC(CC(C5)C3)C4)C(=O)N(Cc3ccccc3)C1=C[C@H](C1CCCC1)O[C@@H]2C | -2.3 | nt | nt | nt | nt | nt | nt
CCN(CC)C(=O)CCCc1c[nH]c2ccccc12 | -1.7 | 32.1* | 1.1 | 1.8 | -1.5 | 1.2 | -11.3
CC(C)Cc1ccc(-c2cc3nc(NCCc4ccc(S(N)(=O)=O)cc4)ccn3n2)cc1 | 2.0 | 28.8* | 4.7 | nt | 1.8 | 4.8 | 3.0
O=C(CSc1nnc(-c2cccnc2)n1-c1ccc(Cl)cc1)c1ccc2ccccc2c1 | 1.4 | nt | nt | nt | nt | nt | nt
O=C(NCc1cccs1)C1C2C=CC3(CN(Cc4ccccc4)C(=O)C13)O2 (stereo not given) | 2.7 | nt | nt | nt | nt | nt | nt
COc1ccccc1Cn1c(=S)[nH]c2ccc(Br)cc2c1=O | -3.0 | 6.1 | 1.2 | -3.7 | 2.4 | nt | nt
COc1ccccc1-c1nc(SCC(=O)Nc2cc(C)on2)c2c(=O)n(C)c(=O)n(C)c2n1 | -1.2 | 22.6 | -1.8 | 5.1 | -1.0 | nt | nt
O=C(CSc1nc2ccccc2n1CCc1ccccc1)N1CCOCC1 | -4.4 | 32.6* | -1.1 | 0.2 | -0.9 | 0.1 | 10.0
CCCCN(CC)CCNC(=O)c1cc2c(=O)n(CC)c3ccccc3c2s1 | 4.1 | -0.5 | -1.8 | 1.5 | -0.7 | nt | nt
CC(=O)Nc1ccc(S(=O)(=O)N(C)CC(=O)OCC(=O)NC(C)C23CC4CC(CC(C4)C2)C3)cc1 (stereo not given) | 0.8 | 30.1* | -2.1 | -19.3 | 0.4 | 7.7 | 17.5
COc1cc(-c2cc(NC(C)=O)c3ncc(-c4ccc(C(C)=O)cc4)n3c2)cc(OC)c1OC | -0.3 | 29.1* | 8.7* | nt | 1.2 | 0.8 | 12.3
COc1ccc(C2NC(C(=O)O)Cc3c2[nH]c2ccccc32)cc1CN1CCN(c2ccc(F)cc2)CC1 (stereo not given) | 0.7 | 30.2* | 0.5 | -8.2 | 2.1 | -0.1 | 3.3
COc1ccc(CCN2C(=O)CC(N3CCN(S(=O)(=O)c4ccccc4)CC3)C2=O)cc1OC (stereo not given) | -1.8 | 33.5* | -1.0 | -0.7 | 0.3 | -0.9 | -8.5
CCOC(=O)C1=C(c2ccccc2)NC(=O)NC1c1ccc(OC)c(OC)c1 (stereo not given) | -0.2 | 32.9* | 0.4 | 4.4 | 1.0 | -1.3 | -7.4
Nc1[nH]c(C(=O)c2ccc(Br)cc2)c(-c2ccccc2Cl)c1C(=O)NCCc1c[nH]c2ccccc12 | -5.1 | nt | nt | nt | nt | nt | nt
CCOC(=O)c1c(NC(=O)COc2cccc3c2CCN(C)C3=O)sc2c1CCC2 | -1.1 | 29.8* | 8.7* | -18.2 | 43.4 | 9.2 | 51.5*
Cc1c(Cl)cccc1NC(=O)Cn1nnc(C(=O)NCc2cccs2)c1N | 3.2 | -9.1 | 5.5 | 5.4 | 0.2 | nt | nt
Cc1cc(C(=O)OCC(=O)c2ccc(Br)s2)no1 | nt | 37.0* | -1.1 | 20.3 | -2.4 | 5.1 | 9.4
SMILES | SMARCA2 activ | MC4R antagonist | MC4R ag barr | ATG4B inhibitor | MPTP block | U2OS cAMP counter | MC4R antag conf
CC(=O)Nc1ccc(NC(=O)CCc2nc3sc4c(c3c(=O)[nH]2)CCCC4)cc1 | 0.5 | 10.6 | -0.6 | -4.0 | 0.2 | nt | nt
CCOC(=O)C1=CCN(S(=O)(=O)c2ccc(Cl)cc2)C1c1cccc(Br)c1 (stereo not given) | -2.9 | nt | nt | nt | nt | nt | nt
CCN(c1ccccc1)S(=O)(=O)c1ccc(Cl)c(NC(=O)Nc2ccc(Cl)cc2C#N)c1 | 0.7 | 7.7 | 3.1 | -14.4 | 3.1 | nt | nt
C(=C\c1ccccc1)/C=N/N1CCN(Cc2ccccc2)CC1 | 1.8 | 29.9* | 6.7 | -4.1 | -1.1 | -2.8 | -3.7
CN(CCO)c1cccc2c1S(=O)(=O)N(Cc1cn(Cc3ccccc3C(F)(F)F)nn1)Cc1ccccc1O2 | -2.9 | nt | nt | nt | nt | nt | nt
O=C(O)C1C2CCC(C2)C1C(=O)Nc1cccc([N+](=O)[O-])c1 (stereo not given) | 0.3 | 29.0* | -2.2 | 1.0 | -1.0 | -7.5 | -19.9
COc1ccc(N/C(=C\C(=O)c2ccccc2)c2ccccc2)cc1OC | -0.8 | nt | nt | nt | nt | nt | nt
CN(CC(=O)NCCCc1ccccc1)Cc1ccc(Br)cc1 | -1.3 | 30.1* | 5.3 | -2.1 | 1.3 | -3.0 | -1.0
CC(=O)Nc1ccc2nc(NC(=O)C(Cl)(Cl)Cl)sc2c1 | 0.3 | 29.1* | 0.1 | 8.1 | -0.8 | -3.9 | -18.5
C[C@H]1Cn2cnc(C(=O)N(C)Cc3ccccc3)c2C(=O)N1 | -4.8 | nt | nt | nt | nt | nt | nt
CC(C)C1Cc2ccccc2-c2[nH]c(=S)[nH]c(=O)c21 (stereo not given) | -3.6 | 36.5* | 4.2 | -10.1 | 2.9 | 20.8* | 48.3*
COc1ccc(NC(=O)Cn2c(=O)n(CCC(=O)NCC3CCCO3)c(=O)c3cc(OC)c(OC)cc32)cc1 (stereo not given) | -4.0 | 0.1 | -0.4 | -2.2 | -1.0 | nt | nt
COc1ccccc1C1(CCNC(C)c2cccs2)CCOC(C(C)C)C1 (stereo not given) | -1.2 | 47.0* | 1.1 | 2.0 | 2.2 | -3.7 | 37.3*
O=C1CCCN2N=C(SCC(=O)Nc3ccc(F)cc3F)SC2=N1 | -2.2 | 3.1 | 0.4 | -6.1 | 1.4 | nt | nt
Cc1ccc(C2CCC3(CCC(=O)N3CCO)CC2)cc1 (stereo not given) | -3.7 | nt | nt | nt | nt | nt | nt
CCOCc1nnc(NC(=O)c2cc(OC)c(OC)c(OC)c2)s1 | -3.7 | -6.8 | 1.3 | 6.9 | 2.3 | nt | nt
CC1CN(C(=S)Nc2ccc(F)cc2F)CC(C)O1 (stereo not given) | -1.2 | -1.4 | -2.2 | -5.1 | -2.3 | nt | nt
Cc1ccc(NC(=O)CSc2nnc(CNC(=O)c3cccs3)o2)cc1 | 1.9 | 30.8* | 0.8 | -7.8 | 1.6 | 0.0 | -3.6
O=c1nc(N/N=C/c2c[nH]c3ccccc23)cn[nH]1 | 4.8 | -16.9 | -0.2 | -9.0 | 0.7 | nt | nt
Cc1ccc(Cc2c(-c3ccc(F)cc3)nc3cc(C)ccn23)cc1 | 3.1 | -11.8 | -1.4 | nt | -1.9 | nt | nt
